Legend:
[1] = molecular target: Coagulation factor X (Homo sapiens, UniProt P00742); assay: Inhibition of human factor 10a
[2] = tested on: Plasma; assay: Anticoagulant potency in human plasma assessed as concentration required to double the time to clot formation by PT assay; assay type: functional
Outline: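 Human normal plasma mixed with compound dilutions in DMSO (1.5 µL into 48.5 µL), preincubated 4 min at 37 °C, clotting started with thromboplastin and timed on an automatic coagulometer. Prolongation relative to DMSO; concentration doubling clotting time derived by least-squares regression; mean of duplicates.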

[3] = tested on: Plasma; assay: Anticoagulant potency in mouse plasma assessed as concentration required to double the time to clot formation by PT assay; assay type: functional
[4] = tested on: Plasma; assay: Anticoagulant activity in mouse plasma assessed as ratio of prothrombin time in drug to untreated control at 30 mg/kg, po; assay type: functional
Outline: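 Male ICR mice (30-35 g), fasted >12 h, dosed orally at 30 mg/kg as suspension in 0.5% methylcellulose; vehicle controls. Citrated aortic blood drawn 1 h post-dose under pentobarbital anaesthesia, spun 1000g 10 min to platelet-poor plasma. PT on 50 µL plasma preincubated 4 min at 37 °C, started with thromboplastin; clotting time expressed relative to control group (n = 3).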

[5] = molecular target: CYP3A4 (Homo sapiens, UniProt P08684); assay: Inhibition of CYP3A4 expressed in human B-lymphoblastoid cells at 10 uM; assay type: ADME, cell-based
Outline: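 Recombinant CYP3A4 (10 nM, from CYP3A4-expressing human B-lymphoblastoid cells) incubated with 100 µM testosterone and 10 µM test compound for 30 min at 37 °C; 6β-hydroxytestosterone formation quantified by HPLC-UV.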

[6] = Basicity, pKa by titration method; assay type: physicochemical
[7] = physchem; settings: buffer, pH 7.4
[8] = tested on: Rattus norvegicus; assay: Effect on bleeding time in Sprague-Dawley rat at 0.3 mg/kg, po; assay type: functional
Outline: (§1)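 Male Sprague-Dawley rats (7 weeks old) dosed orally 18 h before measurement, then anesthetized with sodium pentobarbital. Tail transected 2-3 mm from the tip; blood blotted with filter paper every 30 s until bleeding stopped or 30 min elapsed. Bleeding time given as mean ± SEM, n = 6, compared with a vehicle group by one-tailed Shirley-Williams' test.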

[9] = tested on: Rattus norvegicus; assay: Effect on bleeding time in Sprague-Dawley rat at 1 mg/kg, po; assay type: functional; outline: as §1

Coagulation factor X, sequence (P00742 41-179 limits assumed): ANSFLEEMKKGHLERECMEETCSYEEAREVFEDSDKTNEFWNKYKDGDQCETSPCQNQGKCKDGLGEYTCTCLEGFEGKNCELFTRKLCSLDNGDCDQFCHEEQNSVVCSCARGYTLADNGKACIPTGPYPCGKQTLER
Coagulation factor X, sequence (P00742 235-488 limits assumed): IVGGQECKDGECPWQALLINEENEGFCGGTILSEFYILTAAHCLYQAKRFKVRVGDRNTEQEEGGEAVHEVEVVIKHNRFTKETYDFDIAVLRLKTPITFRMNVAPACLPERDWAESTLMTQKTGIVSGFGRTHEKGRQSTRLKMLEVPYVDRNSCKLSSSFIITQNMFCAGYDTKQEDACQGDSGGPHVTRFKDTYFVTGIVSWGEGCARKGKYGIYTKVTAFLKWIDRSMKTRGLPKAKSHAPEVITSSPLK
CYP3A4, sequence (P08684 whole entry): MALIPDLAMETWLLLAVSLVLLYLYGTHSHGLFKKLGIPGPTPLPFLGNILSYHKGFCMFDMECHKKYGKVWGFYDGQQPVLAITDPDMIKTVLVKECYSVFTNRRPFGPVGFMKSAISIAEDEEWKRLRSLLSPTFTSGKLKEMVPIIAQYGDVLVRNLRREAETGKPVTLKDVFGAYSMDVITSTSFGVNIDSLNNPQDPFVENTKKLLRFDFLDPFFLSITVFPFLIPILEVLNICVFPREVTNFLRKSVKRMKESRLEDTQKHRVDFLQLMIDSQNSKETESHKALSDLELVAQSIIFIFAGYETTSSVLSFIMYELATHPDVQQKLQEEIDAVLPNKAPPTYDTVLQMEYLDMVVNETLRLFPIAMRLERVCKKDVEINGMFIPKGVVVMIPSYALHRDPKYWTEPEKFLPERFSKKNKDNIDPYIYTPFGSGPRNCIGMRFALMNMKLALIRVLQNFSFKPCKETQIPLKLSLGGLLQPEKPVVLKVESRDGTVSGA

In the case of `CCc1nccn1C1CCN(C(=O)CCS(=O)(=O)c2ccc3cc(Cl)ccc3c2)CC1`, the IC50 [1] is reported as 160 nM and the Activity [2] is reported as 1 µM.
In the case of `Cc1nccn1CCN1CCN(C(=O)CCS(=O)(=O)c2ccc3cc(Cl)ccc3c2)CC1`, the IC50 [1] is reported as 54 nM, the Activity [2] is reported as 0.99 µM and the Activity [3] is reported as 2.1 µM. It also gave a Ratio [4] of 1.1 and an inhibition at 10 µM [5] of 53%.
`Cc1nccn1C1CCN(C(=O)CCS(=O)(=O)c2ccc3cc(Cl)ccc3c2)CC1` gave an IC50 [1] of 170 nM, an Activity [2] of 0.99 µM and an Activity [3] of 3.3 µM. For the same molecule, the Ratio [4] was 1.1 and the inhibition at 10 µM [5] was 34%.
`O=C(CCS(=O)(=O)c1ccc2cc(Cl)ccc2c1)N1CCC(c2cnc[nH]2)CC1` showed an IC50 [1] of 170 nM, an Activity [2] of 3 µM and a pKa [6] of 6.9. It also gave a logD [7] of 2.
For `Cn1cncc1C1CCN(C(=O)CCS(=O)(=O)c2ccc3cc(Cl)ccc3c2)CC1`, the IC50 [1] was 56 nM, the Activity [2] was 0.49 µM and the pKa [6] was 7.2. It also gave an Activity [3] of 2.7 µM, a Ratio [4] of 1.2 and an inhibition at 10 µM [5] of 82%. For the same molecule, the logD [7] was 2.
In the case of `CC(=O)CC(c1ccccc1)c1c(O)c2ccccc2oc1=O` (stereo not given) [WARFARIN], the Time [8] is reported as 445 s and the Time [9] is reported as 1590 s.
`Cc1nccn1CC1CCN(C(=O)CCS(=O)(=O)c2ccc3cc(Cl)ccc3c2)CC1` showed an IC50 [1] of 910 nM and an Activity [2] of 7.7 µM.
In the case of `Cc1nccn1CCC1CCN(C(=O)CCS(=O)(=O)c2ccc3cc(Cl)ccc3c2)CC1`, the IC50 [1] is reported as 37 nM, the Activity [2] is reported as 0.91 µM and the pKa [6] is reported as 7.9. The Activity [3] was 1.7 µM, the Ratio [4] was 1.1 and the inhibition at 10 µM [5] was 38%. For the same molecule, the logD [7] was 2.2.
With `Cc1nccn1CCCC1CCN(C(=O)CCS(=O)(=O)c2ccc3cc(Cl)ccc3c2)CC1` the IC50 [1] was 460 nM and the Activity [2] was >10 µM.
With `Cc1nccn1CCCCC1CCN(C(=O)CCS(=O)(=O)c2ccc3cc(Cl)ccc3c2)CC1` the IC50 [1] was 300 nM and the Activity [2] was >10 µM.
`O=C(CCS(=O)(=O)c1ccc2cc(Cl)ccc2c1)N1CCC(n2ccnc2)CC1` gave an IC50 [1] of 1400 nM and an Activity [2] of 7 µM.
